Source: ChEMBL document CHEMBL1138284, “Malaria causal prophylactic activity of imidazolidinedione derivatives” (J Med Chem, 2007)
Active and inactive are the calls of the source. The calls are words filed in the database; no cut-off is given here.

Assays:
[1] = Metabolic stability assessed as half life in mouse liver microsomes
Plasmodium yoelii [2] = assay: Protection against Plasmodium yoelii sporozoite infected mice (Mus musculus) as minimal active peroral dose; type: functional
Procedure, shortened: (§1)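 Mice challenged with Plasmodium yoelii sporozoites received a single oral dose of the test compound. Protection was scored at day 6 as the number of parasite-free mice out of 5 per dose group. The minimum active dose was taken as the lowest dose giving activity.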

[3] = Metabolic stability assessed as half life in human liver microsomes
Plasmodium yoelii [4] = assay: Protection against Plasmodium yoelii sporozoite infected mice (Mus musculus) at 40 mg/kg peroral dose; type: functional, organism-based; design: dose 40 mg/kg; procedure, shortened: as §1
Plasmodium yoelii [5] = assay: Protection against Plasmodium yoelii sporozoite infected mice (Mus musculus) at 160 mg/kg peroral dose; type: functional, organism-based; design: dose 160 mg/kg; procedure, shortened: as §1
Plasmodium yoelii [6] = assay: Protection against Plasmodium yoelii sporozoite infection in mice (Mus musculus) at 10 mg/kg peroral dose; type: functional, organism-based; design: dose 10 mg/kg; procedure, shortened: as §1
Plasmodium falciparum [7] = assay: Antimalarial activity against pyrimethamine-sensitive Plasmodium falciparum D6; type: functional, organism-based
Plasmodium berghei = assay: Antimalarial activity against Plasmodium berghei infected mice (Mus musculus); type: functional, organism-based
Plasmodium falciparum [8] = assay: Antimalarial activity against pyrimethamine-resistant Plasmodium falciparum W2; type: functional, organism-based
Plasmodium cynomolgi = assay: Prophylactic parasite potency against Plasmodium cynomolgi sporozoite challenged rhesus monkey at 30 mg/kg/day Intramuscular dose for 3 days; type: functional
Procedure, shortened: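 Rhesus monkeys were inoculated with P. cynomolgi sporozoites and given 30 mg/kg IM once daily for 3 days, starting the day before inoculation; two monkeys per group, with untreated controls. Blood smears were taken daily from day 6 for 21 days, then 3×/week for 4 weeks, then 2×/week to 100 days after the last dose. Patency was the first smear-positive day.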

Plasmodium yoelii [9] = assay: Protection against Plasmodium yoelii sporozoite infected mice (Mus musculus) at 120 mg/kg peroral dose; type: functional, organism-based; design: dose 120 mg/kg
Plasmodium yoelii [10] = assay: Protection against Plasmodium yoelii sporozoite infected mice (Mus musculus) as minimal active perorally daily dose over 3 days; type: functional
Procedure, shortened: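 Mice were challenged with P. yoelii sporozoites and dosed orally once daily for 3 consecutive days (days −1, 0, +1), starting the day before challenge. Protection was scored at day 6 as protected mice out of 5 per dose. The minimum active dose was taken from the dose series.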

Plasmodium yoelii [11] = assay: Protection against Plasmodium yoelii sporozoite infected mice (Mus musculus) at 480 mg/kg peroral dose; type: functional, organism-based; design: dose 480 mg/kg
[12] = Half life in iv dosed rat plasma; type: ADME, organism-based

SMILES	half-life ([1]; liver microsomes)	Activity (Plasmodium yoelii [2])	half-life ([3]; liver microsomes)	Activity (Plasmodium yoelii [5])	Activity (Plasmodium falciparum [7])	Activity (Plasmodium berghei)	Activity (Plasmodium falciparum [8])	Activity (Plasmodium cynomolgi)	Activity (Plasmodium yoelii [10])	further results
CC(C)N/C(=N/C1=NC(=O)C(=O)N1c1ccc(Cl)c(Cl)c1)NC(=O)C(C)C	< 10 min	<10 mg/kg	< 10 min	Active						Activity (Plasmodium yoelii [4]): Active
CCCC(=O)N/C(=N\C1=NC(=O)C(=O)N1c1ccc(Cl)c(Cl)c1)NC(C)C	< 10 min	<10 mg/kg	< 10 min	Active						Activity (Plasmodium yoelii [4]): Active; Activity (Plasmodium yoelii [6]): Active
CCCc1nc(Nc2ccc(Cl)c(Cl)c2)nc(NC(C)C)n1					inactive	inactive	inactive			
CC(C)Nc1nc(Nc2ccc(Cl)c(Cl)c2)nc(C(C)C)n1					inactive	inactive	inactive			
CCC(CC)c1nc(Nc2ccc(Cl)c(Cl)c2)nc(NC(C)C)n1	> 60 min		> 60 min		inactive	inactive	inactive			
CC(C)N1C(=O)C(=O)N=C1N/C(=N\C(=O)OC(C)(C)C)Nc1ccc(Cl)c(Cl)c1								68 days		
CC(C)N1C(=O)C(=O)N=C1/N=C(/NC(=O)C(C)(C)C)Nc1ccc(Cl)c(Cl)c1		>160 mg/kg						40 days	>480 mg/kg	half-life ([1]; microsomes): > 60 min; half-life ([3]; microsomes): > 60 min; Activity (Plasmodium yoelii [9]): inactive; Activity (Plasmodium yoelii [11]): inactive
CCC(CC)C(=O)N/C(=N\C1=NC(=O)C(=O)N1c1ccc(Cl)c(Cl)c1)NC(C)C	< 10 min	<10 mg/kg	< 10 min	Active				15 days		half-life [12]: < 10 min
CC(C)C(=O)N/C(=N/C1=NC(=O)C(=O)N1C(C)C)Nc1ccc(Cl)c(Cl)c1		>160 mg/kg							<30 mg/kg	
CCC(CC)C(=O)N/C(=N/C1=NC(=O)C(=O)N1C(C)C)Nc1ccc(Cl)c(Cl)c1	> 60 min	>160 mg/kg	> 60 min					17 days	7.5 mg/kg	
